High-throughput results from PubChem.
EBNA-1 inhibitor = blocks EBNA-1 binding to DNA | EBNA-1 DNA binding, fluorescence polarization | inhibition, % at 14.8 µM | hit rate 0.34% among 300,000 | AID 1950; in the data active = inhibition above about 28%
ZTA counter = ZTA (EBV) inhibition in EBNA-1 counter-screen | hit rate 0.15% among 320,000 | P03206 | inhibition, % at 11 µM | ZTA-DNA binding, fluorescence polarization; in the data active = inhibition above about 33%
Target sequence (P03206 whole entry, looked up): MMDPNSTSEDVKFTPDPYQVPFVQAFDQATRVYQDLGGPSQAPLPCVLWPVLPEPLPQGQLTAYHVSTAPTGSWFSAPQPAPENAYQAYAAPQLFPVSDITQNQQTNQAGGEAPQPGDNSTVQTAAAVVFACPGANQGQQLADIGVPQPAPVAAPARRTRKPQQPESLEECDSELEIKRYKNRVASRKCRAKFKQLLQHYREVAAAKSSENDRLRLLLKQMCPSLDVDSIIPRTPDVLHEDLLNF
NS3 helicase inh = blocks Hepatitis C virus NS3 helicase unwinding. NS3 helicase DNA unwinding, Cy5 molecular beacon fluorescence. inhibition, % at 10.9 µM. hit rate 0.56% among 290,000;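 active = inhibition above the mean of all tested compounds plus 3 SD, set per campaign, cut at about 35% in these data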
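test system = hepatitis C virus NS3 helicase domain fragment enzyme | reagent = annealed dual-labelled DNA beacon duplex, ATP-started | times = 1 h at 25 °C | detection = Cy5 fluorescence, 0 and 60 min reads | read-out basis = percent inhibition from t60/t0 fluorescence ratio | control set = DMSO and thioflavine S | replication = one well per compound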
EBV gp42 inh = blocks Epstein-Barr virus glycoprotein 42 binding; Q1HVG2; Fluorescence polarization binding assay, mP read-out; inhibition, % (tested at 21.74 µM); hit rate 0.42% among 220,000; AID 1085; in the data active = inhibition above about 50%
Target sequence (Q1HVG2 whole entry, looked up): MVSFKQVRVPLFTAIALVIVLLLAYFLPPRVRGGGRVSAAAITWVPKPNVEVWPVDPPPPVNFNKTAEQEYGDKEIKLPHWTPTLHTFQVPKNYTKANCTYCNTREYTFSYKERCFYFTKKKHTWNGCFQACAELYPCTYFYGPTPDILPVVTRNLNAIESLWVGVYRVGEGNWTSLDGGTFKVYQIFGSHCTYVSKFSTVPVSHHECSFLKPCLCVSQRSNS
MEX-5 binding = C. elegans MEX-5 TCR-2 RNA binding activity | Q9XUB2 | MEX-5/FITC-TCR2 RNA binding, fluorescence polarization; stronger effect = lower value | activity score (negative = inhibition of binding), % at 10 µM | hit rate 0.38% among 300,000;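 active = inhibition past about -25% in most replicates, and total fluorescence under double the plate's negative control median, limit read from the data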
core dimer inh = blocks dimerization of HCV core protein. TR-FRET GST/Flag-core106 dimerization, 1536-well. inhibition, % at 5 µM. hit rate 0.33% among 300,000. AID 1899;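 active = inhibition above the mean of all tested compounds plus 3 SD, set per screening campaign, cut at about 45% in these data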
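test system = GST/Flag-tagged HCV core106 proteins | probe or stimulus = Eu donor and XL665 acceptor anti-tag antibodies | times = compound-protein-antibody incubation 4 h at 22.5 °C | signal = TR-FRET, excitation 340 nm, emission 617 and 671 nm | measure = percent inhibition of core106 dimerization signal | controls = wells lacking GST-core106 and wells with excess unlabelled core106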
Large screens that a line does not name were inactive. An excerpt weighted towards active compounds, which were near 1.7% of everything screened.

Cc1cc(C)c(C)c(S(=O)(=O)N2CCC(C(=O)NC3=NCCS3)CC2)c1C	none (no result: EBNA-1 inhibitor, NS3 helicase inh, EBV gp42 inh, MEX-5 binding, core dimer inh)
Cc1ccc2c(c1)c1c3n2CCN(C(=O)CCl)C3CCC1 (stereo unspecified)	none (no result: EBV gp42 inh)
COc1ccc(-n2c(SCC(=O)Nc3nccs3)nc3sc4c(c3c2=O)CCN(C)C4)cc1	none
Cc1ccc2cc3cc(C(=O)NCCCN4CCCC4=O)oc3nc2c1	none (no result: EBV gp42 inh)
Nc1nc(N)nc(-c2cc(O)ccc2O)n1	none (no result: EBNA-1 inhibitor, NS3 helicase inh, EBV gp42 inh, MEX-5 binding, core dimer inh)
O=C(COC(=O)Cc1ccc(S(=O)(=O)N2CCCCC2)s1)Nc1ccc2c(c1)OCO2	core dimer inh 63
OCc1ccc2c(c1)c(-c1ccc3c(c1)OCCO3)c(-c1ccccc1)n2-c1ccccc1	none (no result: EBNA-1 inhibitor, NS3 helicase inh, EBV gp42 inh, MEX-5 binding, core dimer inh)
COc1cc(/C=C2/C(=O)NN(c3cccc(C)c3)C2=O)cc([N+](=O)[O-])c1O	MEX-5 binding -27
CCc1cc2cc(C(=O)Nc3ccc(C)cc3)sc2s1	core dimer inh 51.9
COc1ccc(/C=C/c2nc(-c3ccccc3O)n[nH]2)cc1OC	none (no result: MEX-5 binding)
Cc1ccc2nc(NC(=O)C3CCN(S(=O)(=O)c4cccc5nsnc45)CC3)sc2c1	none
COc1cccc(/C=N/Nc2ncnc3c2[nH]c2ccc(C)cc23)c1OC	core dimer inh 49
O=C(Cn1c2ccccc2c(=O)c2ccccc21)N/N=C/c1cc([N+](=O)[O-])ccc1N1CCCCCC1	core dimer inh 65
Cc1c2cc(O)c(=O)cc-2oc2cc(O)c(O)cc12	EBV gp42 inh 129, MEX-5 binding inconclusive
Cc1ccc(NC(=O)C(c2ccccc2)c2ccccc2)c(O)c1	none (no result: EBV gp42 inh)
CCCn1nc(-c2ccccc2)c2nc3ccccc3nc21	EBV gp42 inh 65 (no result: MEX-5 binding)
O=C(CSc1nnc(-c2ccc(Cl)cc2)o1)N1CCOCC1	none (no result: EBV gp42 inh)
O=C(O)CCCN1C(=O)/C(=C\c2ccc(-c3nc4ccccc4s3)o2)SC1=S	MEX-5 binding -55.6
COC(=O)CCCC1=CC2=CC(=O)C(C)(OC(=O)CCc3ccccc3)C(=O)C2=CO1 (stereo unspecified)	none (no result: NS3 helicase inh)
COc1cc(/C=N/NC(=O)Cc2ccccc2)cc([N+](=O)[O-])c1O	none (no result: EBV gp42 inh)
Cc1ccc(-c2cc(C(=O)NN3CCOCC3)c3cc(Br)ccc3n2)o1	none
Nc1cc2c3c(cccc3c1)C(=O)N(CCN1CCCC1)C2=O	EBV gp42 inh 94.6, MEX-5 binding -28.1
COc1ccccc1NC(=S)NC1CCC(CC2CCC(NC(=S)Nc3ccccc3OC)CC2)CC1 (stereo unspecified)	core dimer inh 48
Cc1c(NC(=O)Nc2ccc(C#N)cc2)c(=O)n(-c2ccccc2)n1C	none (no result: EBV gp42 inh)
Cc1ccc(OCC(=O)c2ccc(Cl)s2)c([N+](=O)[O-])n1	core dimer inh 57
COC(=O)c1ccc(NC(=O)CCS(=O)(=O)c2ccc3c(c2)NC(=O)C(C)S3)cc1 (stereo unspecified)	none (no result: EBV gp42 inh)
CN(CC(=O)Nc1ccc(F)c(F)c1F)C(=O)CCCSc1nc2ccccc2[nH]1	none (no result: NS3 helicase inh, EBV gp42 inh)
CCOC(=O)N1CCN(Cc2ccc3c(c2)OCO3)CC1	none (no result: EBV gp42 inh)
O=C(NC1CCCC1)c1cc(-c2cccc(Cl)c2)on1	none (no result: EBV gp42 inh)
COc1cccc(-c2ccc(C#N)c(=O)[nH]2)c1	none
COC(=O)c1sccc1NC(=O)Nc1cccc(F)c1	none
COc1cccc(NC(=O)CN(C)C(=O)c2cc3c(s2)CCC3)c1	core dimer inh 59 (no result: NS3 helicase inh, EBV gp42 inh)
O=C(N/N=C/C(Br)=C/c1ccccc1)c1n[nH]c2c1CCC2	core dimer inh 68.8
COc1ccc(/C=C/c2nc3sc4c(c3c(=O)o2)CCC4)cc1	MEX-5 binding -30.5 (no result: EBV gp42 inh)
Cc1ccsc1C1C=C(c2cccc(Br)c2)Nc2ncnn21 (stereo unspecified)	EBV gp42 inh 94
Cc1cccc(NC(=O)c2c(O)c3ccccc3n(C)c2=O)c1	none (no result: EBV gp42 inh)
Cc1c(N2C(=O)c3ccc(Br)cc3C2=O)c(=O)n(-c2ccccc2)n1C	none
O=[N+]([O-])c1ccc(N=Nc2ncc[nH]2)cc1	MEX-5 binding -32 (no result: EBNA-1 inhibitor, ZTA counter, EBV gp42 inh, core dimer inh)
CCC(C)NC(=O)c1ccc(CSCc2cccc(F)c2)o1 (stereo unspecified)	EBV gp42 inh 110
COc1ccc(C(=O)c2sc3nc(C)cc(-c4cccs4)c3c2N)cc1OC	EBV gp42 inh 60.8, MEX-5 binding -53.5
Nc1c(S(=O)(=O)c2cccc(Cl)c2)c2nc3ccccc3nc2n1/N=C/c1ccc(O)c(O)c1	core dimer inh 70.6
COc1ccc(CCNC(=O)COc2nsnc2N2CCOCC2)cc1OC	EBV gp42 inh 82
O=C1c2cccc3c(O)ccc(c23)C(=O)N1c1ccc(Cl)cc1	MEX-5 binding -41.1 (no result: EBV gp42 inh)
COc1ccc(C(=O)NCCN2CCOCC2)cc1S(=O)(=O)Nc1ccc(C)cc1	none (no result: EBNA-1 inhibitor, NS3 helicase inh, EBV gp42 inh, MEX-5 binding, core dimer inh)
CCOC(=O)/C=C1\SCC(=O)N1Cc1nnc(-c2ccccc2Br)o1	core dimer inh 64
CC1(C)CC(=O)C2=C(C1)OC1=C(C(=O)CC(C)(C)C1)C2c1ccc(O)cc1O	EBV gp42 inh 116.8, MEX-5 binding inconclusive
O=C(Nc1ccc(N2CCOCC2)cc1)c1ccc2nc(-c3ccco3)c(-c3ccco3)nc2c1	none
COc1ccc(NC(=O)COc2nsnc2N2CCOCC2)cc1	none
CC(=O)N1CCc2c(sc(NC(=O)C3CCN(S(=O)(=O)c4cccs4)CC3)c2C(N)=O)C1	none (no result: NS3 helicase inh, EBV gp42 inh)
CC(C)NC(=O)c1sc2nc(-c3cccs3)cc(-c3cccs3)c2c1N	EBV gp42 inh 64.0
Cc1ccc(NC(=O)Nc2c(Cl)cccc2Cl)cn1	none
